Test results: publication PMC10979060 (Heliyon, 2024)
Read-outs that look alike come from different tables or passages of the source. No end group written: not given here.

Legend:
ACE [1] = experiment: ACE-inhibitory kinetics; type: biochemical
Procedure, shortened: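 Reciprocal velocity was plotted against reciprocal HHL concentration (Lineweaver–Burk). Vmax came from the Y-axis intercept and Km from the X-axis intercept. The inhibition mode was assigned from the plot pattern. Runs were in triplicate.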

ACE [2] = settings: cited from earlier work

With KKCHFWPFPW [KKCHFWPFPW] the inhibition mode (ACE [1]; Lineweaver–Burk, HHL 0.5, 1, 2 mM, peptide 0, 17.63, 35.26, 70.52, 105.78, 141.04, 176.3 μM, triplicate) was “competitive inhibition”, the Km values (ACE [1]; Lineweaver–Burk, HHL 0.5, 1, 2 mM, peptide added vs control, triplicate) was “higher than that of the control” and the “inhibitor class (substrate-type, prodrug-type or true inhibitor)” value (ACE [1]; according to the Lineweaver–Burk plot) was “true inhibitor”.

For MEGAQEAQGD, the IC50 (ACE [2]; peptide from sea cucumber, ref [38]) is listed as 4.5 µM.

For Tyr-Arg-Pro-Tyr, the IC50 (ACE [2]; peptide from bonito, ref [37]) is listed as 320 µM.

For Val-Lys-Pro, the IC50 (ACE [2]; peptide from freshwater clam, ref [39]) is listed as 3.7 µM.
